Calls of active or inactive are those of the source. The calls are words filed in the database; no cut-off is given here.
Tests used:
[1] = Antiproliferative activity against mouse tsFT210 cells after 48 hrs by WST-8 assay; type: functional, cell-based; settings: tsFT210, 48 h
In short: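 tsFT210 cells (temperature-sensitive cdc2 mutant from mouse mammary carcinoma FM3A), kept in RPMI 1640 with 10% fetal calf serum at 32 °C; exponentially growing cells exposed to compound at 32 °C for 48 h, then WST-8 added for 4 h at 37 °C; absorbance at 450 nm read to estimate cell number; IC50 reported.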

[2] = Cell cycle arrest in mouse tsFT210 cells assessed as accumulation at G1 phase at 100 uM after 18 hrs by flow cytometry; type: functional, cell-based
In short: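 Synchronous-culture assay: tsFT210 cells seeded at 1x10^5 cells/mL, preincubated 1 h at 32 °C, then incubated with compound 18 h at 32 °C; morphology checked by microscopy; DNA content by flow cytometry after staining with 50 μg/mL propidium iodide, 0.1% sodium citrate, 0.2% NP-40; nuclei/chromosomes stained with Hoechst 33258 after KCl swelling and Carnoy fixation.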

[3] = Inhibition of tubulin polymerization in presence of microtubule-associated proteins
In short: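 Tubulin containing MAPs in PME buffer (100 mM PIPES pH 6.9, 2 mM EGTA, 1 mM MgSO4) with GTP and drug in DMSO, tubulin added last; 37 °C, absorbance change at 351 nm over 10 min. Drug concentration varied across runs for delta absorbance versus concentration curves; colchicine standard curves made for each tubulin batch.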

For COc1ccc2c(C[C@@H]3NC(=O)[C@@H]4CCCN4C3=O)c(Cc3ccccc3)[nH]c2c1, the IC50 [1] was over 100 µM.

COc1ccc2c(C[C@@H]3NC(=O)[C@H](C(C)C)NC3=O)c[nH]c2c1 showed an IC50 [1] of over 100 µM.

COc1ccc2c(C[C@@H]3NC(=O)[C@@H]4CCCN4C3=O)c(Br)[nH]c2c1 gave an IC50 [1] of 96 µM.

With COc1ccc2c(C[C@@H]3NC(=O)[C@@H]4CCCN4C3=O)cn(C)c2c1 the IC50 [1] was over 100 µM.

In the case of COc1ccc2c(C[C@@H]3NC(=O)[C@@H]4CCCN4C3=O)c[nH]c2c1, the IC50 [1] is reported as over 100 µM.

For COc1ccc2c(C[C@@H]3NC(=O)[C@@H]4CCCN4C3=O)c(CC=C(C)C)n(Cc3ccccc3)c2c1, the IC50 [1] was 55 µM.

In the case of C=CCn1c(CC=C(C)C)c(C[C@@H]2NC(=O)[C@@H]3CCCN3C2=O)c2ccc(OC)cc21, the IC50 [1] is reported as 75 µM.

In the case of C=CCn1cc(C[C@@H]2NC(=O)[C@@H]3CCCN3C2=O)c2ccc(OC)cc21, the IC50 [1] is reported as 62 µM and the Activity [2] is reported as “Active”.

With COc1ccc2c(C[C@@H]3NC(=O)[C@@H]4CCCN4C3=O)c(Cl)[nH]c2c1 the IC50 [1] was over 100 µM.

COC(=O)/C=C/c1[nH]c2cc(OC)ccc2c1C[C@@H]1NC(=O)[C@@H]2CCCN2C1=O showed an IC50 [1] of over 100 µM.

COc1cc2c(c(OC)c1OC)-c1ccc(OC)c(=O)cc1[C@@H](NC(C)=O)CC2 [COLCHICINE] showed an IC50 [3] of 44.9 µM.

CC(C)=CCc1[nH]c2cc(N)ccc2c1C[C@@H]1NC(=O)[C@@H]2CCCN2C1=O showed an IC50 [1] of over 100 µM.

Work on CC(C)=CCc1[nH]c2cc([N+](=O)[O-])ccc2c1C[C@@H]1NC(=O)[C@@H]2CCCN2C1=O yielded an IC50 [1] of over 100 µM.

COc1ccc2c(C[C@@H]3NC(=O)[C@H](Cc4ccccc4)NC3=O)c(CC=C(C)C)[nH]c2c1 gave an IC50 [1] of 10 µM.

With COc1ccc2c(C[C@@H]3NC(=O)[C@@H]4CCCN4C3=O)cn(Cc3ccccc3)c2c1 the IC50 [1] was 46 µM and the Activity [2] was “Active”.

In the case of COc1ccc2c(C[C@@H]3NC(=O)[C@@H]4CCCN4C3=O)cn(CC=C(C)C)c2c1, the IC50 [1] is reported as over 100 µM.

Source: ChEMBL document CHEMBL1144702, “Synthesis and structure-activity relationship studies on tryprostatin A, an inhibitor of breast cancer resistance protein” (Bioorg Med Chem, 2008)
